Experimental findings from paper PMC4804196 (Journal of biomolecular screening, 2012) are described below.

Some results are limits rather than exact numbers.

Assay [1] has as its target T1, human RXFP1 (Homo sapiens, UniProt Q9HBX9).
T1 sequence (Q9HBX9 1-757): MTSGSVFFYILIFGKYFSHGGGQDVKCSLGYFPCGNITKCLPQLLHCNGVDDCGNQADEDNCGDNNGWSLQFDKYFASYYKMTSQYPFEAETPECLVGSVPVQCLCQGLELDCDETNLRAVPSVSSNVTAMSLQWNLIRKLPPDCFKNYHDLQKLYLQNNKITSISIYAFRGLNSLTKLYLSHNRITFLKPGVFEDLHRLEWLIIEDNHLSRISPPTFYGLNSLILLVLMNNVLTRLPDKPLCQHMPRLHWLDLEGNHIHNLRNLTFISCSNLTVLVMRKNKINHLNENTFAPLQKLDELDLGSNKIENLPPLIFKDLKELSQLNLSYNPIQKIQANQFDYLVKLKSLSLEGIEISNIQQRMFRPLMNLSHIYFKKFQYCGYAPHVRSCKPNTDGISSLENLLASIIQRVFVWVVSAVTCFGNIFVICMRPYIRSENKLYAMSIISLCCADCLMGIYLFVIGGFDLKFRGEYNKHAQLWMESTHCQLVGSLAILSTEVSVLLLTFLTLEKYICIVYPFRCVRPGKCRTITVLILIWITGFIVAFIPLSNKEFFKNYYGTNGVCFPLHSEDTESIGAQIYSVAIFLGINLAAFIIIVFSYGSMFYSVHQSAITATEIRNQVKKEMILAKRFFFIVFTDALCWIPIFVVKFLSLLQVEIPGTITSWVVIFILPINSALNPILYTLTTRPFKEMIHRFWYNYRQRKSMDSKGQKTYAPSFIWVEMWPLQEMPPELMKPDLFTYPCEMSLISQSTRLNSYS
Kind of assay: HTRF cAMP assay in HEK293-RXFP1 cells. The assay is classed as cell-based. In general terms: TR-FRET usually uses a lanthanide donor and a delayed reading to cut background.

The target of assay [2] is human relaxin family receptor 2 (RXFP2) (Homo sapiens, UniProt Q8WXD0). Kind of assay: HTRF cAMP selectivity assay in HEK293-RXFP2 cells. Type of assay: cell-based. As to conditions: HEK293-RXFP1 vs HEK293-RXFP2.
For assay [3], the target named is T2, vasopressin 1b receptor (V1b) (Homo sapiens, UniProt P47901).
T2 sequence (P47901 1-424): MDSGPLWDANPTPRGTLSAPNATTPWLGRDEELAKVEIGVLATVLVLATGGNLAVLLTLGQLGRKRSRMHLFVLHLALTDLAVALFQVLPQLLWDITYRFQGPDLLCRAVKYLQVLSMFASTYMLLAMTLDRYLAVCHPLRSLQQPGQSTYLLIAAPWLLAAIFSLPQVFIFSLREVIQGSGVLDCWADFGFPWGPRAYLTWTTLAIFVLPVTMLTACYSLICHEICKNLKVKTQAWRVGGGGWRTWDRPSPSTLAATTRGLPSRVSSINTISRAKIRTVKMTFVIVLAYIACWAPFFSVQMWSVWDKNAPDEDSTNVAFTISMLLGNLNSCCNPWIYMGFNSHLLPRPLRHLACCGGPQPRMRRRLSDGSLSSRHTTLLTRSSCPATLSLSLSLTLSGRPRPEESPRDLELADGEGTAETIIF
Kind of assay: HTRF cAMP counter screen in HEK293-V1b cells. Type of assay: cell-based.

Assay [4] deals with T1, human RXFP1. Kind of assay: ELISA cAMP assay. Type of assay: cell-based. As to conditions: 96-well; for efficacy: normalized to 57.5 μM forskolin as 100%. The method, boiled down: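 HEK293T cells stably expressing human RXFP1 were grown in DMEM with 10% FBS, penicillin/streptomycin and 500 μg/mL geneticin. They were seeded at 16,000 cells/well and left overnight at 37 °C, 5% CO₂. PDE inhibitor Ro 20-1724 (417 μM addition solution in PBS+) was added, then test compound in DMSO, for 30 min at 37 °C. Cells were lysed and cAMP was quantified by ELISA. EC50 came from nonlinear regression of dose-response curves.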

In assay [5] the target is human relaxin family receptor 1 (RXFP1) (human) (UniProt Q9HBX9).

Porcine relaxin (ligand), sequence (P01348 25-182): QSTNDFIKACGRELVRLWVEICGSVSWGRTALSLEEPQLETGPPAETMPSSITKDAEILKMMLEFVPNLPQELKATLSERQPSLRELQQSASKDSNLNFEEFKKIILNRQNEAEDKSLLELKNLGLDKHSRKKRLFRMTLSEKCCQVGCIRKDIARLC
human relaxin family receptor 2 (RXFP2), sequence (Q8WXD0 whole entry): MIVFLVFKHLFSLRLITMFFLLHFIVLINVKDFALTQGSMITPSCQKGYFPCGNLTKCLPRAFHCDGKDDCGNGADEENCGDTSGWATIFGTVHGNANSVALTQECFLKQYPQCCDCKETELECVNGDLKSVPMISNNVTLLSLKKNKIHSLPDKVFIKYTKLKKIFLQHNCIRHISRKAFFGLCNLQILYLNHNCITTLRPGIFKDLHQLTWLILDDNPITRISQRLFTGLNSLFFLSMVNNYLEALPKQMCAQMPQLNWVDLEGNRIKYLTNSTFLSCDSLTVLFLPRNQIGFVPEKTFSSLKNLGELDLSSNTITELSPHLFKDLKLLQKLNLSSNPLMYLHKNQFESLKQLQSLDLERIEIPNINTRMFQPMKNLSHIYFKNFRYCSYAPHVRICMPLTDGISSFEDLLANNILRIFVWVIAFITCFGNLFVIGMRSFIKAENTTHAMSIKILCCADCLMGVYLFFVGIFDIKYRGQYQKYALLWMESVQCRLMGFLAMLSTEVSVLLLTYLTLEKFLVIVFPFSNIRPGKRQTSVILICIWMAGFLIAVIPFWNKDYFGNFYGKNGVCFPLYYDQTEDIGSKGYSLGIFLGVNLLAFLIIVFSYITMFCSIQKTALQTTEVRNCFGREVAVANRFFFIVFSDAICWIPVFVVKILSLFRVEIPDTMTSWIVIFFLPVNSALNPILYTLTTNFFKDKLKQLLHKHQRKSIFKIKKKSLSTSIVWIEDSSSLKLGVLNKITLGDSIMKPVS

Consider `C=C[C@@]1(C)CC(=O)[C@]2(O)[C@@]3(C)[C@@H](O)CCC(C)(C)[C@@H]3[C@H](O)[C@H](OC(C)=O)[C@@]2(C)O1` [forskolin, reference compound], for which the EC50 came to 164 nM at human RXFP1 [1] (EC50 (cAMP response), HEK293-RXFP1 cells, 384-well format) and 193 nM at human RXFP1 [1] (EC50 (cAMP response), HEK293-RXFP1 cells, 1,536-well format).
Regarding relaxin, in assay [2], the “selectivity towards RXFP1 over RXFP2” value is more than 30 fold. In addition, in assay [3], the “activity in HEK293-V1b counter screen” value is on record as “no activity”. For the same compound, the EC50 at human RXFP1 [1] (read-out: EC50 (cAMP response), HEK293-RXFP1 cells, 384-well format) stood at 0.203 nM; at human RXFP1 [1] (read-out: EC50 (cAMP response), HEK293-RXFP1 cells, 1,536-well format) it was 0.494 nM.
As to `O=C(Nc1ccccc1C(=O)Nc1ccccc1C(=O)NCc1ccco1)c1ccco1` [MLS000088899], on human RXFP1 [4], a half-maximal effect (EC50) was put at 2900 nM and the efficacy was 80%.
Porcine relaxin (ligand) displayed an EC50 of cAMP production (HTRF cAMP assay) in HEK293-RXFP1 cells, 384-well format in assay [5] of 0.203 nM.
As to `O=C(Nc1cccc(C(F)(F)F)c1)c1ccccc1NC(=O)C1CCCCC1` [MLS000579461], at human RXFP1 [4], the EC50 came to 6200 nM and the efficacy amounted to 60%.

What is called EC50 is the concentration needed to bring the measured effect to its halfway point.
